Structures are written as SMILES.

Here are results for seven molecules from ChEMBL document CHEMBL3826877, “Fatty Acid Amide Hydrolase (FAAH), Acetylcholinesterase (AChE), and Butyrylcholinesterase (BuChE): Networked Targets for the Development of Carbamates as Potential Anti-Alzheimer's Disease Agents” (J Med Chem, 2016).

One data set addresses T1, Fatty-acid amide hydrolase 1 (Rattus norvegicus, UniProt P97612).
T1 sequence (P97612 whole entry): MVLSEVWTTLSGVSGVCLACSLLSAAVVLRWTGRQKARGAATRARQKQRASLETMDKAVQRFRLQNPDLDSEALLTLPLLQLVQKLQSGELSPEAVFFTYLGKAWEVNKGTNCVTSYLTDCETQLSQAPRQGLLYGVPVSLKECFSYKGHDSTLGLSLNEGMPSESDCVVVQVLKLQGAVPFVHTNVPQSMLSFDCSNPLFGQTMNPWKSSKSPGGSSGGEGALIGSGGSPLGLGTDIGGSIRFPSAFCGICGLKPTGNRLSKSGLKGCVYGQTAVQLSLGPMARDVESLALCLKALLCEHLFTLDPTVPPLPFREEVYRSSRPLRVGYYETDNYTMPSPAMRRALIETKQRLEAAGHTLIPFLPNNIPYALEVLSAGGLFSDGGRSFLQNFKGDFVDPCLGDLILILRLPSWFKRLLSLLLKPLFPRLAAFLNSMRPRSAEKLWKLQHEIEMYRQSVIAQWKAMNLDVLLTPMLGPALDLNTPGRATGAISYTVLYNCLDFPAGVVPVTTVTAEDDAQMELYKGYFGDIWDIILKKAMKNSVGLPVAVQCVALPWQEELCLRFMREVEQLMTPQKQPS
The experiment in a line: Inhibition of FAAH in rat brain membrane at pH 7.4 using N-arachidonoyl-[14C]-ethanolamine as substrate preincubated for 10 mins followed by substrate addition measured after 30 mins by scintillation counting method. In kind it is cell membranes.
Details: not given
In outline:
(§1)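 Rat brain 10,000 x g membrane fraction (70 µg/sample) in 50 mM Tris-HCl at pH 9.0 or 7.4, preincubated 10 min with compound. [14C]-AEA diluted with AEA then added, reaction run at 37 °C. [14C]-ethanolamine in the aqueous phase after CHCl3/MeOH 1:1 extraction counted by scintillation.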
Usually IC50 stands for the midpoint of a concentration-inhibition curve. In the case of `CN(CCCOc1ccc2ccc(=O)oc2c1)Cc1cccc(OC(=O)NCCCCCc2ccccc2)c1`, the IC50 came to 4100 nM.

The target of the next data set is T2, Cholinesterase (Homo sapiens, UniProt P06276). Description: Inhibition of human serum BuChE assessed as pseudo-first order rate constant for enzyme carbamoylation using butyrylthiocholine iodide as substrate preincubated for 2 to 30 mins followed by substrate addition by Ellman's method.
T2 sequence (P06276 whole entry): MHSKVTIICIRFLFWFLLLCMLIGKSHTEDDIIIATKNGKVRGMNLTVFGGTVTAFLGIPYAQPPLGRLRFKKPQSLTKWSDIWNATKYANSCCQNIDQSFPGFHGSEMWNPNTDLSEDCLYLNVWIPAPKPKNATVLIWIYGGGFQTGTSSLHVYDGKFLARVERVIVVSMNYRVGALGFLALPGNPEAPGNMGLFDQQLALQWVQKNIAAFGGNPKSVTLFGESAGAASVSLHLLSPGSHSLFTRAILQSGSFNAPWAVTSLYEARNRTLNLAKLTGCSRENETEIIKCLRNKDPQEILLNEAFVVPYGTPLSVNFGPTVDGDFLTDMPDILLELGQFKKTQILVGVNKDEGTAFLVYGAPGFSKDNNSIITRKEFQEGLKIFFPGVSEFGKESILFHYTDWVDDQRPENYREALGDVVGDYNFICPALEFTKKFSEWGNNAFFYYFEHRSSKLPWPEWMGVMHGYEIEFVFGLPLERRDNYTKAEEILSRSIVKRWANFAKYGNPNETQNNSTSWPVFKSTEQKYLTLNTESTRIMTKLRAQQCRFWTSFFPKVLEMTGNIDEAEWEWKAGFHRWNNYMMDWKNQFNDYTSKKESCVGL
Details: not given
In outline: (§2)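 Stopped-time assay at pH 8.0, 37 °C, five inhibitor concentrations. AChE: 16.7-167.5 nM, residual activity read at 15, 30, 60, 90 and 120 min. BuChE: 0.46-4.58 nM, read at […], 2, 5, 10, 15 and 30 min. Activities corrected against an uninhibited control at each time. R = R0·exp(−kobs·t)+R∞ fitted to give kobs. k3 obtained from a double-reciprocal plot of kobs vs [I].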
(DTNB colorimetry detects thiols as they appear.)
Regarding `CCCCCCc1ccc(NC(=O)Oc2cccc(CN(C)CCCOc3ccc4ccc(=O)oc4c3)c2)cc1`, the K came out at 0.461 min⁻¹.

In another data set the target is T3, Acetylcholinesterase (Homo sapiens, UniProt P22303). The experiment in a line: Inhibition of recombinant human AChE expressed in HEK293 cells assessed as pseudo-first order rate constant for enzyme carbamoylation using acetylthiocholine iodide as substrate preincubated for 15 to 120 mins followed by substrate addition by Ellman's method.
T3 sequence (P22303 whole entry): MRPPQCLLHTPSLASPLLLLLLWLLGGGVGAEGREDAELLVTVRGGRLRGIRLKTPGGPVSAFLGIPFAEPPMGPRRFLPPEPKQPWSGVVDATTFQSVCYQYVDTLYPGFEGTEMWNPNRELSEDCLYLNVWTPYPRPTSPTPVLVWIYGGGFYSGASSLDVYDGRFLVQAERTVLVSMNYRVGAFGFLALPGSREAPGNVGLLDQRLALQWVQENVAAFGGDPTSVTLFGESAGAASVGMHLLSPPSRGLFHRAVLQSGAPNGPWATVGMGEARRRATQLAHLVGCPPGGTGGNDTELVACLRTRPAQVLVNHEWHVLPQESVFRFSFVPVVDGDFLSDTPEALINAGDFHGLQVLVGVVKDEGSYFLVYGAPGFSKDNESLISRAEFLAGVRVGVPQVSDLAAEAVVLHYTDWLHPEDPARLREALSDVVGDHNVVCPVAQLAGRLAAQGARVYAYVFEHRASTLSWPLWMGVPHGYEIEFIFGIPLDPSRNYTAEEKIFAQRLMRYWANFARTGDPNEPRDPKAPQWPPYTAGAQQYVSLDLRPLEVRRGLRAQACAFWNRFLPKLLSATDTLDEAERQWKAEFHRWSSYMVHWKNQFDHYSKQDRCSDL
Details: not given
In outline: as §2
Consider `CCCCCCc1ccc(NC(=O)Oc2cccc(CN(C)CCCOc3ccc4ccc(=O)oc4c3)c2)cc1`, for which the K was found to be 0.203 min⁻¹.

A further data set deals with SH-SY5Y. Description: Cytotoxicity against human SH-SY5Y assessed as reduction in cell viability at 50 uM after 24 hrs by MTT assay. In kind it is cell-based.
Details: not given
In outline: (§3)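 SH-SY5Y neuroblastoma cells grown in DMEM with 2 mM L-glutamine, penicillin/streptomycin and 10% FBS. Cells seeded and cultured overnight at 37°C, 5% CO2. Compounds in DMSO (final under 0.1%) added for 24 h. MTT 0.5 mg/mL added for 3 h, formazan taken up in isopropanol, absorbance read at 620 nm. Viability given relative to vehicle. Three independent experiments in quadruplicate.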
Turning to `CCCCCCCNC(=O)Oc1cccc(CN(C)CCCOc2ccc3ccc(=O)oc3c2)c1`, the Activity result is recorded as “Toxic”.

In a further data set the test system is Homo sapiens. The experiment in a line: Binding affinity to AChE in human assessed as enzyme reactivation half life at 8 to 40 mg/kg, po. In kind it is functional, organism-based.
Details: not given
Consider `CCCCCCCNC(=O)Oc1ccc2c(c1)[C@]1(C)CCN(C)[C@@H]1N2C`, for which the T1/2 worked out at 10 h.

Another data set concerns SH-SY5Y. Description: Cytotoxicity against human SH-SY5Y assessed as reduction in cell viability at 1 to 50 uM after 24 hrs by MTT assay.
Details: not given
The data set is classed as cell-based. The procedure, abridged: as §3
In general terms: Tetrazolium assays rely on reduction of a dye to a coloured formazan, in cell work by metabolically active cells.
Consider `NC(=O)c1cccc(-c2cccc(OC(=O)NC3CCCCC3)c2)c1` [URB-597], for which the Activity result is reported as “Non-toxic”.

For `CCCCCCCNC(=O)Oc1cccc(-n2cc(COc3ccc4ccc(=O)oc4c3)nn2)c1`, the Activity result was “Non-toxic”.

Regarding `CN(CCCOc1ccc2ccc(=O)oc2c1)Cc1cccc(OC(=O)NCCCCCc2ccccc2)c1`, the Activity result was “Non-toxic”.

For a further data set, the target named is T1, Fatty-acid amide hydrolase 1. Description: Inhibition of FAAH in rat brain membrane at pH 9 using N-arachidonoyl-[14C]-ethanolamine as substrate preincubated for 10 mins followed by substrate addition measured after 30 mins by scintillation counting method.
Details: not given
The data set is classed as cell membranes. In outline: as §1
For `CN(CCCOc1ccc2ccc(=O)oc2c1)Cc1cccc(OC(=O)NCCCCCc2ccccc2)c1`, 183 nM corresponded to half-maximal inhibition (IC50).

Another data set deals with SH-SY5Y. The experiment in a line: Cytotoxicity against human SH-SY5Y assessed as reduction in cell viability at 1 to 25 uM after 24 hrs by MTT assay. In kind it is cell-based.
Details: not given
In outline:
as §3
For the molecule `CCCCCCCNC(=O)Oc1cccc(CN(C)CCCOc2ccc3ccc(=O)oc3c2)c1`, the Activity entry was “Non-toxic”.

In a further data set the target is T3, Acetylcholinesterase. Description: Inhibition of recombinant human AChE expressed in HEK293 cells assessed as enzyme carbamoylation using acetylthiocholine iodide as substrate preincubated with enzyme followed by substrate addition by Ellman's method. The note with it: TDE = time-dependent effect.
With `CCCCCCCNC(=O)Oc1cccc(CN(C)CCCOc2ccc3c(=O)c4cccnc4oc3c2)c1`, the inhibition entry was “tde”.

Take `CCCCCCc1ccc(NC(=O)Oc2cccc(CN(C)CCCOc3ccc4ccc(=O)oc4c3)c2)cc1`: the inhibition entry was “tde”.

With `CN(CCCOc1ccc2ccc(=O)oc2c1)Cc1cccc(OC(=O)NCCCCCc2ccccc2)c1`, the inhibition result was “tde”.

The next data set deals with T2, Cholinesterase. The experiment in a line: Inhibition of human serum BuChE using butyrylthiocholine iodide as substrate preincubated for 15 mins followed by substrate addition by Ellman's method.
Details: not given
In outline: (§4)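 Ellman assay at 37 °C in 0.1 M phosphate pH 8.0 with 340 µM DTNB, 0.02 U/mL enzyme and 550 µM thiocholine substrate. Enzyme and inhibitor preincubated before substrate: AChE 120 min (one compound 60 min), BuChE 15 or 20 min depending on N-substituent. Non-enzymatic blanks run. […] IC50 by linear regression of % inhibition vs log concentration. Mean of 2-3 independent runs in duplicate.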
Molecule `CCCCCCc1ccc(NC(=O)Oc2cccc(CN(C)CCCOc3ccc4ccc(=O)oc4c3)c2)cc1` returned an IC50 of 32.1 nM.

The target of the next data set is T3, Acetylcholinesterase. Description: Inhibition of recombinant human AChE expressed in HEK293 cells using acetylthiocholine iodide as substrate preincubated for 120 mins followed by substrate addition by Ellman's method.
Details: not given
In outline:
as §4
In the case of `CCCCCCCNC(=O)Oc1cccc(CN(C)CCCOc2ccc3ccc(=O)oc3c2)c1`, the IC50 worked out at 37.4 nM.

Regarding `CCCCCCCNC(=O)Oc1cccc(CN(C)CCCOc2ccc3c(=O)c4cccnc4oc3c2)c1`, the IC50 was found to be 13 nM.

Take `CCCCCCCNC(=O)Oc1cccc(-n2cc(COc3ccc4ccc(=O)oc4c3)nn2)c1`: the half-inhibitory concentration (IC50) turned out to be 702 nM.

Another data set deals with T1, Fatty-acid amide hydrolase 1. The experiment in a line: Inhibition of FAAH in rat brain membrane using N-arachidonoyl-[14C]-ethanolamine as substrate incubated for 30 mins by scintillation counting method. In kind it is cell membranes.
Details: not given
The procedure, abridged:
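Rat brain 10,000 x g membrane fraction (70 µg/sample) co-incubated with compound and [14C]-AEA diluted with unlabelled AEA in 50 mM Tris-HCl, pH 9.00-10.00, 37 °C, 30 min. Released [14C]-ethanolamine measured by scintillation of the aqueous phase after CHCl3/MeOH 1:1 extraction.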
Regarding `CCCCCCCNC(=O)Oc1cccc(CN(C)CCCOc2ccc3ccc(=O)oc3c2)c1`, the IC50 turned out to be 161 nM.

Regarding `CCCCCCCNC(=O)Oc1cccc(CN(C)CCCOc2ccc3c(=O)c4cccnc4oc3c2)c1`, the IC50 is 3130 nM.

Regarding `CCCCCCc1ccc(NC(=O)Oc2cccc(CN(C)CCCOc3ccc4ccc(=O)oc4c3)c2)cc1`, the IC50 was > 50000 nM.

`CCCCCCCNC(=O)Oc1cccc(-n2cc(COc3ccc4ccc(=O)oc4c3)nn2)c1`: the 50% inhibitory concentration (IC50) worked out at 61.9 nM.

Another data set addresses T2, Cholinesterase. The experiment in a line: Inhibition of human serum BuChE using butyrylthiocholine iodide as substrate preincubated for 20 mins followed by substrate addition by Ellman's method.
Details: not given
In outline: as §4
For `CCCCCCCNC(=O)Oc1cccc(CN(C)CCCOc2ccc3ccc(=O)oc3c2)c1`, half-maximal inhibition (IC50) was put at 1.36 nM.

Molecule `CCCCCCCNC(=O)Oc1cccc(CN(C)CCCOc2ccc3c(=O)c4cccnc4oc3c2)c1` yielded an IC50 of 0.69 nM.

`CCCCCCCNC(=O)Oc1cccc(-n2cc(COc3ccc4ccc(=O)oc4c3)nn2)c1` had an IC50 of 71.2 nM.

The next data set concerns the target T3, Acetylcholinesterase. The experiment in a line: Inhibition of recombinant human AChE expressed in HEK293 cells using acetylthiocholine iodide as substrate preincubated for 60 mins followed by substrate addition by Ellman's method.
Details: not given
In outline: as §4
As to `CCCCCCc1ccc(NC(=O)Oc2cccc(CN(C)CCCOc3ccc4ccc(=O)oc4c3)c2)cc1`, the IC50 came to 3800 nM.

The target of another data set is T2, Cholinesterase. Description: Inhibition of human serum BuChE assessed as enzyme carbamoylation using butyrylthiocholine iodide as substrate preincubated with enzyme followed by substrate addition by Ellman's method. The following applies: TDE = time-dependent effect.
`CCCCCCCNC(=O)Oc1cccc(CN(C)CCCOc2ccc3c(=O)c4cccnc4oc3c2)c1`: the inhibition result was “tde”.

For `CCCCCCc1ccc(NC(=O)Oc2cccc(CN(C)CCCOc3ccc4ccc(=O)oc4c3)c2)cc1`, the inhibition result is “tde”.

Regarding `CN(CCCOc1ccc2ccc(=O)oc2c1)Cc1cccc(OC(=O)NCCCCCc2ccccc2)c1`, the inhibition entry was “tde”.

For a further data set, the target named is T1, Fatty-acid amide hydrolase 1. The experiment in a line: Inhibition of FAAH in rat brain membrane using N-arachidonoyl-[14C]-ethanolamine as substrate preincubated for 20 mins followed by substrate addition measured after 30 mins by scintillation counting method. In kind it is cell membranes.
Details: not given
In outline: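 Compound preincubated 20 min at 37 °C with rat brain 10,000 x g membranes (70 µg/sample), then [14C]-AEA (diluted with AEA) added in 50 mM Tris-HCl pH 9.00-10.00, 37 °C, 30 min. [14C]-ethanolamine counted by scintillation after CHCl3/MeOH 1:1 extraction.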
For `CCCCCCCNC(=O)Oc1cccc(CN(C)CCCOc2ccc3ccc(=O)oc3c2)c1`, the IC50 was found to be 28.5 nM.

Molecule `CCCCCCCNC(=O)Oc1cccc(CN(C)CCCOc2ccc3c(=O)c4cccnc4oc3c2)c1` came in with an IC50 of 202 nM.

As to `CCCCCCc1ccc(NC(=O)Oc2cccc(CN(C)CCCOc3ccc4ccc(=O)oc4c3)c2)cc1`, the IC50 is > 50000 nM.

Take `CCCCCCCNC(=O)Oc1cccc(-n2cc(COc3ccc4ccc(=O)oc4c3)nn2)c1`: the IC50 worked out at 15.7 nM.
